In ChEMBL document CHEMBL1134957, “Synthesis and SAR of 4-carboxy-2-azetidinone mechanism-based tryptase inhibitors” (Bioorg Med Chem Lett, 2002):

Columns and labels:
[1] = Aqueous Stability (half-life period) at pH 7 and 37 degrees; assay type: ADME; details: aqueous solution
Outline: (§1)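 Compound half-life, reported in hours, was measured by incubation in aqueous buffer at 37 °C, run separately at pH 7 and pH 9.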

[2] = Aqueous Stability (half-life period) at pH 9 and 37 degrees; assay type: ADME; details: aqueous solution; outline: as §1
Homo sapiens [3] = species on record: Homo sapiens; assay: Selectivity for human tryptase compared to human thrombin.
Homo sapiens [4] = species on record: Homo sapiens; assay: Selectivity for human tryptase compared to human tissue plasminogen activator tissue.
Tryptase = Tryptase (Homo sapiens, UniProt Q9BZJ3+Q15661+Q9NRR2); assay: In vitro inhibition of human tryptase.
Homo sapiens [5] = species on record: Homo sapiens; assay: Selectivity for human tryptase compared to human trypsin.
Homo sapiens [6] = species on record: Homo sapiens; assay: Ratio of inhibitiroy activities against human tryptase and human plasminogen activator urokinase microPa
Homo sapiens [7] = species on record: Homo sapiens; assay: Selectivity for human tryptase compared to human plasmin.
Homo sapiens [8] = species on record: Homo sapiens; assay: Selectivity for human tryptase compared to human urokinase plasminogen activator.
Cavia porcellus [9] = species on record: Cavia porcellus; assay: Dose required for the inhibition of the cellular inflammatory response in ovalbumin-sensitized guinea pigs was evaluated by the reduction in cell count by 70-80%; assay type: functional
Outline: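 Ovalbumin-sensitized guinea pigs were given saline or compound as an intratracheal spray at two dose levels (75 or 225 per kg), and the tracheal incision was closed. Ovalbumin was injected into the jugular vein about 6 min after dosing, and the animals recovered from anesthesia. Bronchoalveolar lavage cell counts and protein were measured 24 h later. Controls were sham-operated animals without ovalbumin challenge.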

Cavia porcellus [10] = assay: Effect (decrease in dynamic lung compliance) on pulmonary mechanics of ovalbumin-sensitized guinea pigs following allergen induced bronchoconstriction upon intratracheal dosage of 75 ug/kg 10 min prior to ovalbumin challenge; assay type: functional
Outline: (§2)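 Guinea pigs were sensitized by ip ovalbumin with aluminum hydroxide on days 0 and 14, plus cyclophosphamide (30 mg/kg) on day 12, and used between days 35 and 65. Under Na-pentobarbital anesthesia they were mechanically ventilated, with intratracheal flow and pressure recorded in real time. Ten min before iv ovalbumin challenge, compound was given as an intratracheal aerosol spray. Rlung and Cdyn were recorded as % change (n=9).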

Cavia porcellus [11] = species on record: Cavia porcellus; assay: Effect (increase in lung resistance (Rlung)) on pulmonary mechanics of ovalbumin-sensitized guinea pigs following allergen induced bronchoconstriction; assay type: functional; outline: as §2
Cavia porcellus [12] = species on record: Cavia porcellus; assay: Effect (decrease in dynamic lung compliance) on pulmonary mechanics of ovalbumin-sensitized guinea pigs following allergen induced bronchoconstriction; assay type: functional; outline: as §2
Cavia porcellus [13] = assay: Effect (increase in lung resistance (Rlung)) on pulmonary mechanics of ovalbumin-sensitized guinea pigs following allergen induced bronchoconstriction upon intratracheal dosage of 75 ug/kg 10 min prior to ovalbumin challenge; assay type: functional; outline: as §2

Row | half-life [1] [h] | half-life [2] [h] | Selectivity ratio (Homo sapiens [3]) | Selectivity ratio (Homo sapiens [4]) | IC50 (Tryptase) [nM] | Selectivity ratio (Homo sapiens [5]) | Selectivity ratio (Homo sapiens [6]) | Selectivity ratio (Homo sapiens [7]) | Selectivity ratio (Homo sapiens [8]) | SMILES | Dose (Cavia porcellus [9]) [mg/kg] | Cdyn (Cavia porcellus [10]) [% delta] | Rlung (Cavia porcellus [11]) [% delta] | Cdyn (Cavia porcellus [12]) [% delta] | Rlung (Cavia porcellus [13]) [% delta]
1 | > 48 | 5.6 | 683 | > 1200 | 9 | 2 | 70 | 210 | – | COC(=O)N1CCN(C(=O)N2C(=O)[C@H](CCCN=C(N)N)[C@H]2C(=O)O)CC1 | – | – | – | – | –
2 | > 48 | 6.2 | > 8250 | > 8250 | 4 | 8 | – | 295 | 218 | CC(C)(C)OC(=O)N1CCN(C(=O)N2C(=O)[C@H](CCCN=C(N)N)[C@H]2C(=O)O)CC1 | – | – | – | – | –
3 | – | – | – | > 6 | – | 0.3 | – | > 6 | – | N=C(N)NCCC[C@H]1C(=O)N(C(=O)Nc2ccccc2)[C@@H]1C(=O)O (stereo in doubt) [listing 1 of 2 here] | – | – | – | – | –
4 | > 48 | 8 | 2620 | > 8250 | 4 | 18 | – | 430 | 135 | CC(C)(C)NC(=O)N1CCN(C(=O)N2C(=O)[C@H](CCCN=C(N)N)[C@H]2C(=O)O)CC1 | 0.225 | -43 | 421 | -69 | 89
5 | – | – | 142 | 128 | 9 | 1 | – | 17 | 3 | N=C(N)NCCC[C@H]1C(=O)N(C(=O)c2ccccc2)[C@@H]1C(=O)O | – | – | – | – | –
6 | – | – | 1550 | 117 | – | 1 | – | 52 | 3 | N=C(N)NCCC[C@H]1C(=O)N(C(=O)Nc2ccccc2)[C@@H]1C(=O)O (stereo in doubt; 8a) [listing 1 of 2 here] | – | – | – | – | –
7 | > 48 | 6.4 | > 6600 | > 6600 | 5 | 3 | – | 227 | 520 | CCN(CC)C(=O)N1CCN(C(=O)N2C(=O)[C@H](CCCN=C(N)N)[C@H]2C(=O)O)CC1 | – | – | – | – | –
8 | > 48 | 2.5 | > 1500 | > 1500 | 7 | 3 | – | 232 | 154 | CC(C)(C)C(=O)N1CCN(C(=O)N2C(=O)[C@H](CCCN=C(N)N)[C@H]2C(=O)O)CC1 | – | – | – | – | –
9 | > 48 | 9.1 | – | – | – | – | – | – | – | N=C(N)NCCC[C@H]1C(=O)N(C(=O)NC2CCCCC2)[C@@H]1C(=O)O | – | – | – | – | –
10 | > 48 | 2.2 | – | – | 6 | – | – | – | – | N=C(N)NCCC[C@H]1C(=O)N(C(=O)Nc2ccccc2)[C@@H]1C(=O)O (stereo in doubt; 8a) [listing 2 of 2 here] | – | – | – | – | –
11 | – | – | – | – | 5380 | – | – | – | – | N=C(N)NCCC[C@H]1C(=O)N(C(=O)Nc2ccccc2)[C@@H]1C(=O)O (stereo in doubt) [listing 2 of 2 here] | – | – | – | – | –
12 | > 48 | 6.8 | 465 | 465 | 71 | 2 | – | 45 | 16 | N=C(N)NCCC[C@H]1C(=O)N(C(=O)NCc2ccccc2)[C@@H]1C(=O)O | – | – | – | – | –
13 | > 48 | 1.7 | 556 | > 2500 | 13 | 14 | – | 147 | 43 | N=C(N)NCCC[C@H]1C(=O)N(C(=O)N2CCN(S(=O)(=O)c3ccccc3)CC2)[C@@H]1C(=O)O | – | – | – | – | –
14 | – | – | – | – | 992 | – | – | – | – | N=C(N)NCCC[C@H]1C(=O)N(C(=O)Nc2ccccc2)[C@@H]1C(=O)O (relative stereo) | – | – | – | – | –
15 | > 48 | 6.5 | > 1000 | > 1000 | 11 | 1.5 | – | 314 | 8 | CC(C)(C)CC(=O)N1CCN(C(=O)N2C(=O)[C@H](CCCN=C(N)N)[C@H]2C(=O)O)CC1 | – | – | – | – | –
16 | 31.8 | 0.3 | 177 | 6800 | 0.7 | 3 | – | 172 | 75 | CNC(=O)[C@@H]1[C@@H](CCCN=C(N)N)C(=O)N1C(=O)N1CCN(C(=O)OC(C)(C)C)CC1 | – | – | – | – | –

Row | SMILES | half-life [1] [h] | half-life [2] [h] | Selectivity ratio (Homo sapiens [3]) | Selectivity ratio (Homo sapiens [4]) | IC50 (Tryptase) [nM] | Selectivity ratio (Homo sapiens [5]) | Selectivity ratio (Homo sapiens [6]) | Selectivity ratio (Homo sapiens [7]) | Selectivity ratio (Homo sapiens [8]) | Dose (Cavia porcellus [9]) [mg/kg] | Cdyn (Cavia porcellus [10]) [% delta] | Rlung (Cavia porcellus [11]) [% delta] | Cdyn (Cavia porcellus [12]) [% delta] | Rlung (Cavia porcellus [13]) [% delta]
17 | N=C(N)NCCC[C@H]1C(=O)N(C(=O)N2CCN(C(=O)c3ccccc3)CC2)[C@@H]1C(=O)O | > 48 | 3.9 | 286 | > 2000 | 5.2 | 1 | – | 332 | 142 | – | – | – | – | –
18 | N=C(N)NCCC[C@H]1C(=O)N(C(=O)N2CCN(C(=O)OCCc3ccccc3)CC2)[C@@H]1C(=O)O | > 48 | 7 | 3320 | 14200 | 0.7 | 8 | – | 302 | 926 | – | – | – | – | –
19 | N=C(N)NCCC[C@H]1C(=O)N(C(=O)c2ccc(-c3ccccc3)cc2)[C@@H]1C(=O)O | 11.1 | < 0.1 | 65 | 1610 | 1 | 2 | – | 8 | 3270 | – | – | – | – | –
20 | N=C(N)NCCC[C@H]1C(=O)N(S(=O)(=O)c2ccc(-c3ccccc3)cc2)[C@@H]1C(=O)O | 10.6 | < 0.1 | 7 | 4370 | 1 | 1 | – | 47 | 44 | – | – | – | – | –
21 | N=C(N)NCCC[C@H]1C(=O)N(C(=O)c2cccs2)[C@@H]1C(=O)O | 8.7 | < 0.1 | 190 | 109 | 1 | 3 | – | 12 | 5 | – | – | – | – | –
22 | CC(C)(C)OC(=O)N1CCN(C(=O)N2C(=O)[C@H](CCCN=C(N)N)[C@H]2C(N)=O)CC1 (single isomer, unassigned) | 42 | 0.3 | 105 | 8300 | 0.4 | 6 | – | 227 | 82 | – | – | – | – | –
23 | CC(C)(C)OC(=O)N1CCN(C(=O)N2C(=O)[C@H](CCCN=C(N)N)[C@H]2C(=O)N2CCCCC2)CC1 | > 48 | 0.8 | 155 | 4430 | 3 | 1 | – | 205 | 246 | – | – | – | – | –
